Assays:
[1] = molecular target: Alpha-1D adrenergic receptor (Homo sapiens) (UniProt P25100); assay: Binding affinity to andrenergic alpha1D receptor (unknown origin) assessed as inhibition of radioligand binding by radioligand competition binding assay; settings: concentration not given here
[2] = organism: Homo sapiens; assay: Ratio of IC50 for human beta3-adrenergic receptor to IC50 for human beta1-adrenergic receptor
[3] = molecular target: T1, Beta-1 adrenergic receptor (Homo sapiens, UniProt P08588); assay: Antagonist activity at human beta1-adrenergic receptor expressed in CHO-K1 cells assessed as decrease in isoproterenol-induced cAMP accumulation after 15 mins by HTRF assay; assay type: functional, cell-based
In short: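 Run as a contract service: human beta1 receptor in CHO-K1 cells, with antagonist mode against isoproterenol-stimulated cAMP. Incubation 15 min at 37 °C in HBSS with 5 mM HEPES, 0.1% BSA and 100 µM IBMX, pH 7.4, in 0.40% DMSO vehicle. cAMP accumulation read by HTRF; dose-response curves.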
Target sequence in this assay (P08588 whole entry): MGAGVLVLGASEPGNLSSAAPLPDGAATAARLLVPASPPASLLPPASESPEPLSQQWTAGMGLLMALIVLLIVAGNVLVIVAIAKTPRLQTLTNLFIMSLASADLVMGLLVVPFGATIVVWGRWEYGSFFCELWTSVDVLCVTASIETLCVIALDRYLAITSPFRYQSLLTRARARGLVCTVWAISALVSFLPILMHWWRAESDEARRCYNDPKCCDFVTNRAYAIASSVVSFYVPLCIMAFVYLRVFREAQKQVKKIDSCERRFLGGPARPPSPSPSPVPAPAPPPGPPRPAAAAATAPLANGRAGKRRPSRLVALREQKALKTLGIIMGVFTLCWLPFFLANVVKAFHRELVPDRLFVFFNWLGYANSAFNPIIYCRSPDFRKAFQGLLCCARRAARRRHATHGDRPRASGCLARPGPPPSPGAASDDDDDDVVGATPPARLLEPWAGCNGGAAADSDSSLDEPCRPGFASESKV

[4] = molecular target: Alpha-2A adrenergic receptor (Homo sapiens) (UniProt P08913); assay: Binding affinity to andrenergic alpha2A receptor (unknown origin) assessed as inhibition of radioligand binding at 10 uM by radioligand competition binding assay
[5] = molecular target: Alpha-1A adrenergic receptor (Homo sapiens) (UniProt P35348); assay: Binding affinity to andrenergic alpha1A receptor (unknown origin) assessed as inhibition of radioligand binding by radioligand competition binding assay; settings: concentration not given here
[6] = molecular target: Muscarinic acetylcholine receptor M2 (Homo sapiens) (UniProt P08172); assay: Binding affinity to muscarinic M2 receptor (unknown origin) assessed as inhibition of radioligand binding by radioligand competition binding assay; settings: concentration not given here
[7] = molecular target: Delta-type opioid receptor (Homo sapiens) (UniProt P41143); assay: Binding affinity to DOR (unknown origin) assessed as inhibition of radioligand binding by radioligand competition binding assay; settings: concentration not given here
[8] = molecular target: T1, Beta-1 adrenergic receptor; assay: Binding affinity to andrenergic beta1 receptor (unknown origin) assessed as inhibition of radioligand binding by radioligand competition binding assay
Target sequence in this assay (P08588 whole entry): as above

[9] = molecular target: Beta-3 adrenergic receptor (Homo sapiens, UniProt P13945); assay: Binding affinity to andrenergic beta3 receptor (unknown origin) assessed as inhibition of radioligand binding at 10 uM by radioligand competition binding assay
[10] = molecular target: 5-hydroxytryptamine receptor 2C (Homo sapiens) (UniProt P28335); assay: Binding affinity to 5-HT2C receptor (unknown origin) assessed as inhibition of radioligand binding by radioligand competition binding assay; settings: concentration not given here
[11] = molecular target: Translocator protein (Homo sapiens) (UniProt P30536); assay: Binding affinity to PBR (unknown origin) assessed as inhibition of radioligand binding by radioligand competition binding assay; settings: concentration not given here
[12] = molecular target: T2, 5-hydroxytryptamine receptor 2B (Homo sapiens, UniProt P41595); assay: Binding affinity to 5-HT2B receptor (unknown origin) assessed as inhibition of radioligand binding at 10 uM by radioligand competition binding assay
[13] = molecular target: T1, Beta-1 adrenergic receptor; assay: Binding affinity to andrenergic beta1 receptor (unknown origin) assessed as inhibition of radioligand binding at 10 uM by radioligand competition binding assay
Target sequence in this assay (P08588 whole entry, looked up): as the sequence (P08588 whole entry) above

[14] = molecular target: Sodium-dependent dopamine transporter (Homo sapiens) (UniProt Q01959); assay: Binding affinity to DAT (unknown origin) assessed as inhibition of radioligand binding by radioligand competition binding assay; settings: concentration not given here
[15] = organism: Homo sapiens; assay: Binding affinity to GABAA receptor (unknown origin) assessed as inhibition of radioligand binding by radioligand competition binding assay; settings: concentration not given here
[16] = molecular target: 5-hydroxytryptamine receptor 6 (Homo sapiens, UniProt P50406); assay: Binding affinity to 5-HT6 receptor (unknown origin) assessed as inhibition of radioligand binding by radioligand competition binding assay
[17] = organism: Rattus norvegicus; assay: Binding affinity to rat GABAA BZP receptor assessed as inhibition of radioligand binding by radioligand competition binding assay; settings: concentration not given here
[18] = molecular target: D(3) dopamine receptor (Homo sapiens) (UniProt P35462); assay: Binding affinity to dopamine D3 receptor (unknown origin) assessed as inhibition of radioligand binding by radioligand competition binding assay; settings: concentration not given here
[19] = molecular target: 5-hydroxytryptamine receptor 2A (Homo sapiens) (UniProt P28223); assay: Binding affinity to 5-HT2A receptor (unknown origin) assessed as inhibition of radioligand binding by radioligand competition binding assay; settings: concentration not given here
[20] = molecular target: 5-hydroxytryptamine receptor 1A (Homo sapiens) (UniProt P08908); assay: Binding affinity to 5-HT1A receptor (unknown origin) assessed as inhibition of radioligand binding at 10 uM by radioligand competition binding assay
[21] = molecular target: Muscarinic acetylcholine receptor M1 (Homo sapiens) (UniProt P11229); assay: Binding affinity to muscarinic M1 receptor (unknown origin) assessed as inhibition of radioligand binding by radioligand competition binding assay; settings: concentration not given here
[22] = molecular target: D(2) dopamine receptor (Homo sapiens) (UniProt P14416); assay: Binding affinity to dopamine D2 receptor (unknown origin) assessed as inhibition of radioligand binding by radioligand competition binding assay; settings: concentration not given here
[23] = molecular target: Mu-type opioid receptor (Homo sapiens) (UniProt P35372); assay: Binding affinity to MOR (unknown origin) assessed as inhibition of radioligand binding by radioligand competition binding assay; settings: concentration not given here
[24] = molecular target: T1, Beta-1 adrenergic receptor; assay: Displacement of [3H]-CGP-12177 from human beta1-adrenergic receptor
Target sequence in this assay (P08588 whole entry): as above

[25] = molecular target: D(4) dopamine receptor (Homo sapiens) (UniProt P21917); assay: Binding affinity to dopamine D4 receptor (unknown origin) assessed as inhibition of radioligand binding by radioligand competition binding assay; settings: concentration not given here
[26] = molecular target: Histamine H1 receptor (Homo sapiens) (UniProt P35367); assay: Binding affinity to histamine H1 receptor (unknown origin) assessed as inhibition of radioligand binding by radioligand competition binding assay; settings: concentration not given here
[27] = molecular target: 5-hydroxytryptamine receptor 3A (Homo sapiens) (UniProt P46098); assay: Binding affinity to 5-HT3 receptor (unknown origin) assessed as inhibition of radioligand binding by radioligand competition binding assay; settings: concentration not given here
[28] = molecular target: Beta-2 adrenergic receptor (Homo sapiens, UniProt P07550); assay: Antagonist activity at human beta2-adrenergic receptor expressed in CHO-K1 cells assessed as decrease in procaterol-induced cAMP accumulation after 20 mins by HTRF assay; assay type: functional, cell-based
In short: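 Contract functional assay on human beta2 receptor expressed in CHO cells, with antagonist mode against agonist-stimulated cAMP. Incubation 20 min at 37 °C in HBSS, 5 mM HEPES, 0.1% BSA, 100 µM IBMX, pH 7.4, with 0.40% DMSO vehicle. HTRF quantitation of cAMP accumulation; dose-response curves.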

[29] = molecular target: Sigma non-opioid intracellular receptor 1 (Homo sapiens) (UniProt Q99720); assay: Binding affinity to sigma1 receptor (unknown origin) assessed as inhibition of radioligand binding by radioligand competition binding assay; settings: concentration not given here
[30] = molecular target: 5-hydroxytryptamine receptor 5A (Homo sapiens) (UniProt P47898); assay: Binding affinity to 5-HT5A receptor (unknown origin) assessed as inhibition of radioligand binding by radioligand competition binding assay; settings: concentration not given here
[31] = molecular target: Alpha-2B adrenergic receptor (Homo sapiens) (UniProt P18089); assay: Binding affinity to andrenergic alpha2B receptor (unknown origin) assessed as inhibition of radioligand binding at 10 uM by radioligand competition binding assay
[32] = molecular target: T2, 5-hydroxytryptamine receptor 2B; assay: Binding affinity to 5-HT2B receptor (unknown origin) assessed as inhibition of radioligand binding by radioligand competition binding assay

T2 sequence (P41595 whole entry): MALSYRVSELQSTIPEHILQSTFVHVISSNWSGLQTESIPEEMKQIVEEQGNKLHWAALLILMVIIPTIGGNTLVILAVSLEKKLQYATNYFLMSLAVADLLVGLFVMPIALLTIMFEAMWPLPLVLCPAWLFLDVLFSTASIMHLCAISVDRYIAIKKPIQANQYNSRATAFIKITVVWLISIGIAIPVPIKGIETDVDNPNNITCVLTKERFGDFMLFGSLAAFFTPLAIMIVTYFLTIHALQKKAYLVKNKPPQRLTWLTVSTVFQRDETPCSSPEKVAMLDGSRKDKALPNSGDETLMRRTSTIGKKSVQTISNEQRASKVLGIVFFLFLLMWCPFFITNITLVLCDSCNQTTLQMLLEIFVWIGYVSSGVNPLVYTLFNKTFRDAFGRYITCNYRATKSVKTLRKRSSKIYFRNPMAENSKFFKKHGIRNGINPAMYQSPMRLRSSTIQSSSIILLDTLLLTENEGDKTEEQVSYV
Sequence of 5-hydroxytryptamine receptor 1A (Homo sapiens) (P08908 whole entry): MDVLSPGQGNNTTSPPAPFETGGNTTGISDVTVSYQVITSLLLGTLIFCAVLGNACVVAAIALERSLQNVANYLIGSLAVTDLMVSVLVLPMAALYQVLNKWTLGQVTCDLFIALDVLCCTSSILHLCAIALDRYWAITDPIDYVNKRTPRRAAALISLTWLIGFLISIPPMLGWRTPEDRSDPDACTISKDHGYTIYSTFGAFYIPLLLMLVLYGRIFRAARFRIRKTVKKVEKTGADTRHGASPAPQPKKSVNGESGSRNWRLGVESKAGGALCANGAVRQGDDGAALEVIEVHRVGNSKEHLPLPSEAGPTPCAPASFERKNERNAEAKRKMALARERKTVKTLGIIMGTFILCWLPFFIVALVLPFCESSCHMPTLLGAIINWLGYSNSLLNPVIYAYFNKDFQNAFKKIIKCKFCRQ
Sequence of Muscarinic acetylcholine receptor M2 (Homo sapiens) (P08172 whole entry): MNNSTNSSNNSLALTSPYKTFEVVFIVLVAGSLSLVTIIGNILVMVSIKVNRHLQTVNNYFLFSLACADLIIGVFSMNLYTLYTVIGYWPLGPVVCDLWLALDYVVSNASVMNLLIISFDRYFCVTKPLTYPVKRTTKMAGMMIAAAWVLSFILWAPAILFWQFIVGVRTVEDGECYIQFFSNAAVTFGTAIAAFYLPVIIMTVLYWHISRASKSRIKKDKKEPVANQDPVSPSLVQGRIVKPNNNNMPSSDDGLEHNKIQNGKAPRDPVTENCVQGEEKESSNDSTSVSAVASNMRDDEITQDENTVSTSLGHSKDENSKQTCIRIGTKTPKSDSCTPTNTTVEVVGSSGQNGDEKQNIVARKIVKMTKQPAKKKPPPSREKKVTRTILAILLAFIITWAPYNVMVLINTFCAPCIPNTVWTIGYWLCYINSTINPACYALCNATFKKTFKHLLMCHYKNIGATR
Sequence of 5-hydroxytryptamine receptor 2A (Homo sapiens) (P28223 whole entry): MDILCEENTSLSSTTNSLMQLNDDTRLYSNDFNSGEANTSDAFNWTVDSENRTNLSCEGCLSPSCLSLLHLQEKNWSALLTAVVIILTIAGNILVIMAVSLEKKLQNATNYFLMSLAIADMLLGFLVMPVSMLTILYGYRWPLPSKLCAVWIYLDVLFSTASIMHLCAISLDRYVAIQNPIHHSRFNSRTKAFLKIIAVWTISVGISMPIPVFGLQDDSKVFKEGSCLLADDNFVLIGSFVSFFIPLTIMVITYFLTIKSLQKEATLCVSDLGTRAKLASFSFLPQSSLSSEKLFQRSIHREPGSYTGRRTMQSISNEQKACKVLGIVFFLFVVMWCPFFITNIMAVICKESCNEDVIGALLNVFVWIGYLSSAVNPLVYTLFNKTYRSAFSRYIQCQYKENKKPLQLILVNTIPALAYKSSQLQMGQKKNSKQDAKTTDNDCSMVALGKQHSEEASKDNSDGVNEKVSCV
Sequence of Mu-type opioid receptor (Homo sapiens) (P35372 whole entry): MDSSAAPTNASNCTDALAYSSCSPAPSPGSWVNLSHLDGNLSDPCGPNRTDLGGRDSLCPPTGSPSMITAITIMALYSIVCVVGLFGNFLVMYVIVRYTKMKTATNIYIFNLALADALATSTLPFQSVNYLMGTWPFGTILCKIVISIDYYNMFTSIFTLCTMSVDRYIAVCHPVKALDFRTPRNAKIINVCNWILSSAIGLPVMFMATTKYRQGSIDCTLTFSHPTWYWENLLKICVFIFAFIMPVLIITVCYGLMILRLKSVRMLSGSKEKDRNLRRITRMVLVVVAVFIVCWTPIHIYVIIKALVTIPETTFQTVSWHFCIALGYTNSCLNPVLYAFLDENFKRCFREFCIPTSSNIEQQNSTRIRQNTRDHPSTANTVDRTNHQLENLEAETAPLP
Sequence of Alpha-1D adrenergic receptor (Homo sapiens) (P25100 whole entry): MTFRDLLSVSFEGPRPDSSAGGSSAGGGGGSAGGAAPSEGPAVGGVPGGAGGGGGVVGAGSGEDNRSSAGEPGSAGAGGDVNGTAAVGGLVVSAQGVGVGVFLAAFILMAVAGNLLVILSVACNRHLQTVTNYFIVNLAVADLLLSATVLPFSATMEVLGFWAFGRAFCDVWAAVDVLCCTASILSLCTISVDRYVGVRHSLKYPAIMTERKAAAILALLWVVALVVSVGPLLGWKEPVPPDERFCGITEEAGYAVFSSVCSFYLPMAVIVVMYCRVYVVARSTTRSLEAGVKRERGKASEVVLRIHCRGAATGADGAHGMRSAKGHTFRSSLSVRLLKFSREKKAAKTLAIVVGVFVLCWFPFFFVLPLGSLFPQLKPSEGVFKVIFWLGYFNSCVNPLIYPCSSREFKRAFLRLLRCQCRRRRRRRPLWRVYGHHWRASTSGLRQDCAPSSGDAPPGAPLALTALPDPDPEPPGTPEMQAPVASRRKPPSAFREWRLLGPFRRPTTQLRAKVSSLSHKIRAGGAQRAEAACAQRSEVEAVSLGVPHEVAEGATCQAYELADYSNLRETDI
Sequence of Beta-3 adrenergic receptor (P13945 whole entry, looked up): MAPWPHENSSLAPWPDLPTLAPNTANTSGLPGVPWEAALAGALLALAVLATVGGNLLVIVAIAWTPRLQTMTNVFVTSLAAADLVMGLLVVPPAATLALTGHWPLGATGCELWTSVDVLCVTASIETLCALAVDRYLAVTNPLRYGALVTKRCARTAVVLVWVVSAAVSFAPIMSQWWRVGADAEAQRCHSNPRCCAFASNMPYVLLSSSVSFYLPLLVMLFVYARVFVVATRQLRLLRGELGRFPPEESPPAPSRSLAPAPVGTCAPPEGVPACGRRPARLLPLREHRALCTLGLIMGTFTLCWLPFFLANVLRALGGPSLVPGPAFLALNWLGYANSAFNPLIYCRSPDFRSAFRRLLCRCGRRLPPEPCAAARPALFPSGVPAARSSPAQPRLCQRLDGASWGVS
Sequence of D(3) dopamine receptor (Homo sapiens) (P35462 whole entry): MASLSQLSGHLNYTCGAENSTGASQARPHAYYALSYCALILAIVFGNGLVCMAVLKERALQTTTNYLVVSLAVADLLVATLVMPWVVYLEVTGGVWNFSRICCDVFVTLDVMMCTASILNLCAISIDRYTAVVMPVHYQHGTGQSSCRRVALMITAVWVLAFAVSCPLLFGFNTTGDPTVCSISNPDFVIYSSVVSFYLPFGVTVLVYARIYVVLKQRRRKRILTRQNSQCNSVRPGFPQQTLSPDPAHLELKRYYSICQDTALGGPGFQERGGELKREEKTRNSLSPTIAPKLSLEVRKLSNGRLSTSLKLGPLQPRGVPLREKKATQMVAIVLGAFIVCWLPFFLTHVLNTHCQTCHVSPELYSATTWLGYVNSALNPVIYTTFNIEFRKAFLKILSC
Sequence of Muscarinic acetylcholine receptor M1 (Homo sapiens) (P11229 whole entry): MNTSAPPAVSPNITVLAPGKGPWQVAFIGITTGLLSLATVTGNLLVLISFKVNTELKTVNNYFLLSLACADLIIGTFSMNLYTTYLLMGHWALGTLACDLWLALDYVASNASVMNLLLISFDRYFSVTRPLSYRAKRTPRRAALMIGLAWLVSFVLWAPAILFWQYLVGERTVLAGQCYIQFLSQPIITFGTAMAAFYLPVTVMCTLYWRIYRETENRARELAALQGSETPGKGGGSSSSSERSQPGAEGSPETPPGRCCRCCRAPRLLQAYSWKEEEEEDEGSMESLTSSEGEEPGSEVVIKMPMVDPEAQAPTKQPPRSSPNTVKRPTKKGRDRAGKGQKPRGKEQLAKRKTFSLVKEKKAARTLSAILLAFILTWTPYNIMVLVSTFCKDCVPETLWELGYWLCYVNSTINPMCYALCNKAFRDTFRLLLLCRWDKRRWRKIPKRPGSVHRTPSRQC
Sequence of Translocator protein (Homo sapiens) (P30536 whole entry): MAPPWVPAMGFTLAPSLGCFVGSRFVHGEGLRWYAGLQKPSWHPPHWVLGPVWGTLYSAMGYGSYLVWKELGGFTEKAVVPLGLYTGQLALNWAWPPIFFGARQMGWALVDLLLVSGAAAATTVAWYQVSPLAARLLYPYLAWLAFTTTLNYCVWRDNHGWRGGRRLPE

In the case of COc1cc2c3c(c1OC)-c1ccccc1[C@@H](O)[C@@H]3NCC2, the inhibition [1] is reported as < 50%, the Ratio IC50 [2] is reported as 150 and the IC50 [3] is reported as 17 nM. For the same compound, the inhibition [4] was > 50%, the inhibition [5] was < 50% and the inhibition [6] was < 50%. For the same compound, the inhibition [7] was < 50%, the Ki [8] was 19 nM and the inhibition [9] was > 50%. For the same compound, the inhibition [10] was < 50%, the inhibition [11] was < 50% and the inhibition [12] was > 50%. The inhibition [13] was > 50%, the inhibition [14] was < 50% and the inhibition [15] was < 50%. For the same compound, the Ki [16] was 862 nM, the inhibition [17] was < 50% and the inhibition [18] was < 50%. For the same compound, the inhibition [19] was < 50%, the inhibition [20] was > 50% and the inhibition [21] was < 50%. For the same compound, the inhibition [22] was < 50%, the inhibition [23] was < 50% and the IC50 [24] was 1.7 nM. The inhibition [25] was < 50%, the inhibition [26] was < 50% and the inhibition [27] was < 50%. The IC50 [28] was 6.9 nM, the inhibition [29] was < 50% and the inhibition [30] was < 50%. For the same compound, the inhibition [31] was > 50% and the Ki [32] was 246 nM.
